≈ marks a conversion by molar mass, not a printed value. Calls of active or inactive are those of the source. The calls are words filed in the database; no cut-off is given here.
Columns and labels:
Pseudomonas aeruginosa [1] = experiment: Antibacterial activity against Pseudomonas aeruginosa ATCC 27853 assessed as inhibition of bacterial growth incubated for 24 hrs by resazurin dye based broth microdilution method; assay type: functional
Method in brief: (§1)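 CLSI broth microdilution in cation-adjusted Mueller Hinton broth, pH 7.4 (±0.2). Compounds dissolved in DMSO at 25.6 mg mL⁻¹ (stock), diluted to 1–256 µg mL⁻¹. Inoculum 5 × 10⁵ CFU mL⁻¹ final; 24 h at 37 °C, static. Resazurin 0.015% then added, 2–4 h more; wells staying blue read as above MIC. Sulfacetamide reference.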

Escherichia coli [2] = experiment: Antibacterial activity against Escherichia coli ATCC 8739 assessed as inhibition of bacterial growth incubated for 24 hrs by resazurin dye based broth microdilution method; assay type: functional; method in brief: as §1
Bacillus subtilis [3] = experiment: Antibacterial activity against Bacillus subtilis ATCC 6051 assessed as inhibition of bacterial growth incubated for 24 hrs by resazurin dye based broth microdilution method; assay type: functional; method in brief: as §1
Staphylococcus aureus [4] = experiment: Antibacterial activity against Staphylococcus aureus CIP 107093 assessed as inhibition of bacterial growth incubated for 24 hrs by resazurin dye based broth microdilution method; assay type: functional; method in brief: as §1
Pseudomonas aeruginosa [5] = experiment: Antibacterial activity against Pseudomonas aeruginosa ATCC 27853 assessed as inhibition of bacterial growth at 1 to 256 ug/ml incubated for 24 hrs by resazurin dye based broth microdilution method; assay type: functional, organism-based; conditions: dose 1-256 µg/ml; method in brief: as §1
Staphylococcus aureus [6] = experiment: Antibacterial activity against Staphylococcus aureus CIP 107093 assessed as inhibition of bacterial growth at 1 to 256 ug/ml incubated for 24 hrs by resazurin dye based broth microdilution method; assay type: functional, organism-based; conditions: dose 1-256 µg/ml; method in brief: as §1
Bacillus subtilis [7] = experiment: Antibacterial activity against Bacillus subtilis ATCC 6051 assessed as inhibition of bacterial growth at 1 to 256 ug/ml incubated for 24 hrs by resazurin dye based broth microdilution method; assay type: functional, organism-based; conditions: dose 1-256 µg/ml; method in brief: as §1
Escherichia coli [8] = experiment: Antibacterial activity against Escherichia coli ATCC 8739 assessed as inhibition of bacterial growth at 1 to 256 ug/ml incubated for 24 hrs by resazurin dye based broth microdilution method; assay type: functional, organism-based; conditions: dose 1-256 µg/ml; method in brief: as §1
HaCaT = experiment: Cytotoxicity against human HaCaT cells incubated for 24 hrs by CyQuant LDH assay; assay type: toxicity, cell-based
Method in brief: (§2)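 HaCaT (10% FCS) or Caco-2 (20% FCS) grown in DMEM with 1% penicillin–streptomycin, 37 °C, 5% CO₂. Seeded in 24-well plates, grown 72 h, rinsed with PBS, then exposed 24 h to compounds at MIC and ½ MIC in fresh DMEM. LDH release measured. Untreated and damaged-cell controls; two independent assays, at least 2 replicates, mean ± SEM.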

Caco-2 = experiment: Cytotoxicity against human Caco-2 cells incubated for 24 hrs by CyQuant LDH assay; assay type: toxicity, cell-based; conditions: caco-2, 24 h; method in brief: as §2
Pseudomonas aeruginosa [9] = experiment: Antibiofilm activity against Pseudomonas aeruginosa ATCC 27853 assessed as inhibition of biofilm formation at 0.5 times of MIC by crystal violet staining based analysis relative to control; assay type: functional
Method in brief: (§3)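 Overnight cultures inoculated into fresh LB with compound at ½ MIC and grown 24 h at 37 °C, static. Growth read at 580 nm. Medium discarded, wells rinsed with distilled water, stained with 0.1% crystal violet, dye solubilized in 30% acetic acid, OD 595 nm; uninoculated-control staining subtracted. At least three independent replicates, mean ± SEM; one-way ANOVA with Dunnett test.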

Escherichia coli [10] = experiment: Antibiofilm activity against Escherichia coli ATCC 8739 assessed as inhibition of biofilm formation at 0.5 times of MIC by crystal violet staining based analysis relative to control; assay type: functional; method in brief: as §3

Structure (SMILES)	MIC (Pseudomonas aeruginosa [1])	MIC (Escherichia coli [2])	MIC (Bacillus subtilis [3])	MIC (Staphylococcus aureus [4])	Activity (Pseudomonas aeruginosa [5])	Activity (Staphylococcus aureus [6])	Activity (Bacillus subtilis [7])	Activity (Escherichia coli [8])	other results
Nc1ccc(S(=O)(=O)NC(=O)c2ccc([N+](=O)[O-])cc2)cc1	> 256 µg/mL	> 256 µg/mL	256 µg/mL (≈ 797 µM)	> 256 µg/mL	–	–	–	–	–
CC(=O)Nc1ccc(S(=O)(=O)NC(=O)c2ccccc2)cc1	–	–	–	–	inactive	inactive	inactive	inactive	–
COc1cc(C(=O)NS(=O)(=O)c2ccc(N)cc2)ccc1[N+](=O)[O-]	> 256 µg/mL	> 256 µg/mL	> 256 µg/mL	> 256 µg/mL	–	–	–	–	–
CC(=O)Nc1ccc(S(=O)(=O)NC(C)=O)cc1	–	–	–	–	inactive	inactive	inactive	inactive	–
Nc1ccc(S(=O)(=O)NC(=O)c2ccc(C(F)(F)F)cc2)cc1	> 256 µg/mL	> 256 µg/mL	> 256 µg/mL	> 256 µg/mL	–	–	–	–	–
CC(=O)NS(=O)(=O)c1ccc(N)cc1 [SULFACETAMIDE]	> 256 µg/mL	32 µg/mL (≈ 149 µM)	128 µg/mL (≈ 597 µM)	256 µg/mL (≈ 1190 µM)	–	–	–	–	Activity (HaCaT): Non-Toxic; Activity (Caco-2): Non-Toxic
Nc1ccc(S(=O)(=O)NC(=O)c2ccccc2)cc1 [SULFABENZAMIDE]	> 256 µg/mL	32 µg/mL (≈ 116 µM)	128 µg/mL (≈ 463 µM)	> 256 µg/mL	–	–	–	–	inhibition (INH) (Pseudomonas aeruginosa [9]): 14%; Activity (HaCaT): Non-Toxic; inhibition (INH) (Escherichia coli [10]): 30%; Activity (Caco-2): Non-Toxic
CC(=O)Nc1ccc(S(=O)(=O)NC(=O)c2ccc(C(F)(F)F)cc2)cc1	–	–	–	–	inactive	inactive	inactive	inactive	–
Nc1ccc(S(=O)(=O)NC(=O)c2ccc(Cl)cc2Cl)cc1	> 256 µg/mL	> 256 µg/mL	> 256 µg/mL	> 256 µg/mL	–	–	–	–	–
COc1cccc(C(=O)NS(=O)(=O)c2ccc(NC(C)=O)cc2)c1	–	–	–	–	inactive	inactive	inactive	inactive	–
COc1cccc(C(=O)NS(=O)(=O)c2ccc(N)cc2)c1	> 256 µg/mL	32 µg/mL (≈ 104 µM)	256 µg/mL (≈ 836 µM)	> 256 µg/mL	–	–	–	–	inhibition (INH) (Pseudomonas aeruginosa [9]): 23%; Activity (HaCaT): Non-Toxic; inhibition (INH) (Escherichia coli [10]): 42%; Activity (Caco-2): Non-Toxic
COc1ccccc1C(=O)NS(=O)(=O)c1ccc(N)cc1	> 256 µg/mL	256 µg/mL (≈ 836 µM)	64 µg/mL (≈ 209 µM)	256 µg/mL (≈ 836 µM)	–	–	–	–	Activity (Pseudomonas aeruginosa [9]): Active; Activity (HaCaT): Non-Toxic; Activity (Escherichia coli [10]): Active; Activity (Caco-2): Non-Toxic
CC(=O)Nc1ccc(S(=O)(=O)NC(=O)c2cc(F)c(F)c(F)c2)cc1	–	–	–	–	inactive	inactive	inactive	inactive	–
CC(=O)Nc1ccc(S(=O)(=O)NC(=O)c2ccc(Cl)cc2Cl)cc1	–	–	–	–	inactive	inactive	inactive	inactive	–
COc1cc(C(=O)NS(=O)(=O)c2ccc(NC(C)=O)cc2)ccc1[N+](=O)[O-]	–	–	–	–	inactive	inactive	inactive	inactive	–
CC(=O)Nc1ccc(S(=O)(=O)NC(=O)c2ccc([N+](=O)[O-])cc2)cc1	–	–	–	–	inactive	inactive	inactive	inactive	–
COc1ccccc1C(=O)NS(=O)(=O)c1ccc(NC(C)=O)cc1	–	–	–	–	inactive	inactive	inactive	inactive	–
Nc1ccc(S(=O)(=O)NC(=O)c2cc(F)c(F)c(F)c2)cc1	> 256 µg/mL	> 256 µg/mL	> 256 µg/mL	> 256 µg/mL	–	–	–	–	–

From ChEMBL document CHEMBL5329163, “N-Acylsulfonamide: a valuable moiety to design new sulfa drug analogues” (RSC Med Chem, 2023)
